{"source": "paper PMC6872935", "about": "(Nature materials, 2019)", "key": {"HCT116 cells [1]": {"system": "HCT116 cells", "assay": "3D-SIM super-resolution fluorescence imaging of cells", "assay_type": "cell-based, human", "conditions": "8 μM, 3 h", "in_short": "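Cells were exposed for 3 h to 8 μM test compound or free Alexa 488, PBS-washed, fixed 10 min in 4% paraformaldehyde and mounted in DAPI-containing medium. Super-resolution images were acquired with simultaneous 405 nm (DAPI) and 488 nm (Alexa 488) excitation. Experiments were repeated three times.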"}, "LoVo cells": {"system": "LoVo cells", "assay": "3D-SIM super-resolution fluorescence imaging of cells", "assay_type": "cell-based, human", "conditions": "8 μM, 3 h", "in_short": "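Cells were incubated 3 h with 8 μM Alexa-conjugated test probe or free Alexa 488 dye, then washed three times with PBS. They were fixed in 4% paraformaldehyde for 10 min, washed again and mounted with DAPI-containing medium. 3D-SIM used 405 nm (DAPI) and 488 nm (Alexa 488) excitation. Experiments were repeated three times.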"}, "HCT116 and LoVo tumors": {"system": "HCT116 and LoVo tumors", "assay": "3D-SIM imaging of resected tumors", "assay_type": "in vivo, NU/J nude mouse", "conditions": "50 nmol i.v., tumors resected at 2 h post-injection", "in_short": "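Female NU/J nude mice, 6-8 weeks old, carried s.c. xenografts of 1×10⁶ HCT116 and 1×10⁶ LoVo cells. Each received 50 nmol of test compound or free Alexa 488 i.v.; tumors were resected at 2 h. Tissue was formalin-fixed overnight, cryoprotected overnight in 30% w/v sucrose at 4 °C, OCT-embedded, cut at 10 μm and DAPI-mounted. Imaging used 405/488 nm excitation.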"}, "furin": {"target": "furin (Homo sapiens, UniProt P09958)", "sequence (P09958 108-595 limits assumed)": "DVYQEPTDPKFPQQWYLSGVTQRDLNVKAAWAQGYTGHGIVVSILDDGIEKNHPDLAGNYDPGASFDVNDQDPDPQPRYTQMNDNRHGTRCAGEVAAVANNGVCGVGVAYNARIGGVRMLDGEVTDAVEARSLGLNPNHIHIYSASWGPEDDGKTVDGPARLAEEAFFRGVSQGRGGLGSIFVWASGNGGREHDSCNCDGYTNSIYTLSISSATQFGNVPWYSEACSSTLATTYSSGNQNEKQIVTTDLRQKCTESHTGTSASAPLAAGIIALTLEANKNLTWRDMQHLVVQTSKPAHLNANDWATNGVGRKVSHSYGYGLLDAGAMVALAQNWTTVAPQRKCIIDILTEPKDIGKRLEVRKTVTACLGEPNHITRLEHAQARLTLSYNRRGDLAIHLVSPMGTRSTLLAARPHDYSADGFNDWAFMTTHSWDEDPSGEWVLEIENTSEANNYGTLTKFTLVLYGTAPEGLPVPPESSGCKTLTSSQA", "assay": "Furin-controlled condensation in solution followed by HPLC", "assay_type": "biochemical", "conditions": "25 μM, 250 μM GSH + 0.5 nmol U-1 furin, 12 h, 37 °C", "in_short": "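25 μM test compound was incubated with 250 μM GSH at 37 °C, pH 7.4. Reduction alone ran 2 h; with 0.5 nmol U⁻¹ furin added, incubation ran 12 h. Reduced, cleaved and condensed products were followed by HPLC. Conversion to dimer was tracked as a function of time.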"}, "[2]": {"system": "DNA methyltransferase (DNMT)", "assay": "DNMT activity/inhibition assay kit on nuclear extracts of treated cells", "assay_type": "cell-based, human", "conditions": "HCT116 cells, 500 μM for 3 h, measured 48 h later, n=3", "in_short": "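5×10⁶ HCT116 cells were incubated 3 h at 37 °C with or without 500 μM test compound, washed three times and cultured in fresh McCoy's 5A. After 48 h, nuclear proteins were extracted with a kit and quantified by Bradford assay. DNMT activity was measured with an activity/inhibition kit using 8 μg nuclear protein per well.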"}, "[3]": {"assay": "TEM and DLS of nanoparticle formation", "assay_type": "physicochemical", "conditions": "250 μM GSH + 0.5 nmol U-1 furin, 12 h, furin buffer", "in_short": "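25 μM test compound was incubated 12 h in furin buffer with 250 μM GSH and 0.5 nmol U⁻¹ furin. The resulting particles were examined by TEM, and their size distribution was measured by DLS.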"}, "HCT116 cells [4]": {"system": "HCT116 cells", "assay": "CEST MRI of incubated cells", "assay_type": "cell-based, human", "conditions": "500 μM, 3 h; for CEST signal, fold less compared to Olsa-RVRR: after subtracting values of non-treated cells; for OlsaCEST signal, fold larger compared to free olsalazine: in vitro"}, "HCT116 cells [5]": {"system": "HCT116 cells", "assay": "Cell viability, acridine orange/propidium iodide counting", "assay_type": "cell-based, human", "conditions": "48 h incubation"}, "LoVo tumor": {"system": "LoVo tumor", "assay": "Anti-tumor treatment response", "assay_type": "in vivo, NU/J nude mice", "conditions": "0.1 mmol/kg i.v., Q3D×8, n=4 mice", "in_short": "(§1)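 At 50–100 mm³, mice were randomised into three groups (n=4). Groups received i.v. 0.1 mmol/kg test compound, parent drug or PBS, all in 1% DMSO, every 3 days (Q3D×8). Caliper volume = (smallest dimension)² × largest × 0.5. Day-33 volumes were expressed relative to PBS.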"}, "[6]": {"assay": "Mouse body weight during treatment", "assay_type": "in vivo, NU/J nude mice", "conditions": "0.1 mmol/kg i.v., Q3D×8, n=4 mice", "in_short": "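Female NU/J nude mice, 6-8 weeks old, carried s.c. xenografts of 1×10⁶ HCT116 (left flank) and 1×10⁶ LoVo (right flank) cells. Repeated i.v. dosing (QD3×8) began after tumor cell injection, with a PBS control group. Body weight was recorded over time and reported as mean±SD, n=4 mice.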"}, "[7]": {"assay": "Ex vivo CEST MRI of organs", "assay_type": "in vivo, NU/J nude mice", "conditions": "0.2 mmol/kg i.v.; 2 h p.i. for Olsa-RVRR, 0.5 h p.i. for olsalazine; n=4 mice", "in_short": "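Female nude mice carried s.c. HCT116 (left flank) and LoVo (right flank) xenografts of 100-200 mm³. They received 0.2 mmol/kg test compound i.v. in PBS with 1% DMSO and were killed at 2 h or 30 min. Major organs were placed in PBS in a sealed well plate for CEST imaging. Signal was computed as MTR_asym, expressed relative to muscle; mean±SD, n=4.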"}, "HCT116 tumor [8]": {"system": "HCT116 tumor", "assay": "Anti-tumor treatment response", "assay_type": "in vivo, NU/J nude mice", "conditions": "0.1 mmol/kg i.v., Q3D×8, n=4 mice", "in_short": "as §1"}, "[9]": {"assay": "In vitro CEST MRI of solutions", "assay_type": "physicochemical", "conditions": "11.7 T, 37 °C", "in_short": "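Compound (0.625–10 mM) was dissolved in 10 mM PBS and titrated with 3 M HCl/NaOH to pH 5.0–8.0. Samples in 1 mm capillaries were held at 37 °C at 11.7 T. RARE CEST used TR/TE 6,000/5 ms, B₁ 3.6 μT, and offsets −12 to 12 ppm in 0.3 ppm steps. B₀ was WASSR-corrected. MTR_asym was computed from ±Δω signals over S₀; exchange rate came from QUESP across saturation powers.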"}, "HCT116 tumor [10]": {"system": "HCT116 tumor", "assay": "In vivo CEST MRI of tumor xenograft", "parameters": "species or system NU/J nude mice", "conditions": "0.2 mmol/kg i.v.; no significant difference between HCT116 and LoVo tumors", "in_short": "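Female NU/J nude mice bore s.c. HCT116 (left flank) and LoVo (right flank) xenografts, 1×10⁶ cells each. At 100–200 mm³, mice received i.v. 0.2 mmol/kg test compound or parent drug in PBS with 1% DMSO. Serial CEST MRI over 24 h at 11.7 T used RARE, TR/TE 5,000/3.7 ms, B₁ 3.6 μT, t_sat 4 s, and offsets ±7.4–12.6 ppm. The 0 h MTR_asym was subtracted; n=4 mice.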"}}, "data": [{"molecule": "Ac-Arg-Val-Arg-Arg-Cys(StBu)-Lys(Alexa 488)-2-cyanobenzothiazole [Alexa-RVRR]", "values": [{"measurement": "intracellular green fluorescence (3D-SIM)", "setting": "HCT116 cells [1]", "result": "clustering of green fluorescent nanoparticles"}, {"measurement": "intracellular green fluorescence (3D-SIM)", "setting": "LoVo cells", "result": "much less"}, {"measurement": "green fluorescent nanoparticles in tumors (3D-SIM)", "setting": "HCT116 and LoVo tumors", "result": "much higher quantity of green fluorescent nanoparticles"}]}, {"molecule": "Ac-Arg-Val-Arg-Arg-Cys(StBu)-Lys(olsalazine) [CTR2]", "values": [{"measurement": "furin cleavage of the reduced compound", "setting": "furin", "result": "cleaved to cleaved CTR2 without condensation"}, {"measurement": "DNMT inhibition", "setting": "[2]", "result": "no significant DNMT inhibition"}, {"measurement": "nanoparticle formation with GSH and furin (TEM)", "setting": "[3]", "result": "no nanoparticles were formed"}, {"measurement": "CEST signal, fold less compared to Olsa-RVRR", "setting": "HCT116 cells [4]", "result": 5.2, "unit": "fold"}, {"measurement": "OlsaCEST signal, fold larger compared to free olsalazine", "setting": "HCT116 cells [4]", "result": 2.3, "unit": "fold"}]}, {"molecule": "RKRCRV [CTR1]", "values": [{"measurement": "furin cleavage of the reduced compound", "setting": "furin", "result": "could not be further cleaved"}, {"measurement": "DNMT inhibition", "setting": "[2]", "result": "no significant DNMT inhibition"}, {"measurement": "nanoparticle formation with GSH and furin (TEM)", "setting": "[3]", "result": "no nanoparticles were formed"}, {"measurement": "CEST signal, fold less compared to Olsa-RVRR", "setting": "HCT116 cells [4]", "result": 4.4, "unit": "fold"}, {"measurement": "OlsaCEST signal, fold larger compared to free olsalazine", "setting": "HCT116 cells [4]", "result": 2.8, "unit": "fold"}]}, {"molecule": "O=C(O)c1cc(/N=N/c2ccc(O)c(C(=O)O)c2)ccc1O", "note": "[olsalazine]", "values": [{"measurement": "dose to obtain a toxic effect comparable to Olsa-RVRR at 125 μM", "setting": "HCT116 cells [5]", "result": 2.5, "unit": "mM"}, {"measurement": "fold dose increase needed versus Olsa-RVRR for comparable toxic effect", "setting": "HCT116 cells [5]", "result": 20, "unit": "fold"}, {"measurement": "average tumor volume at day 33 compared to PBS control group set at 100%", "setting": "LoVo tumor", "result": 86, "unit": "%"}, {"measurement": "body weight", "setting": "[6]", "result": "did not show any significant differences in body weight"}, {"measurement": "organ distribution of OlsaCEST signal ex vivo", "setting": "[7]", "result": "both tumor sites showed comparable CEST signals"}, {"measurement": "average tumor volume at day 33 compared to PBS control group set at 100%", "setting": "HCT116 tumor [8]", "result": "~ 88%"}, {"measurement": "DNMT inhibition", "setting": "[2]", "result": "no significant DNMT inhibition"}, {"measurement": "CEST peak offset from the water proton signal", "setting": "[9]; 10 mM in PBS", "result": "~ 9.8 ppm"}, {"measurement": "proton exchange rate (kex)", "setting": "[9]; 10 mM, pH 7.4, QUESP method", "result": 697, "unit": "Hz"}, {"measurement": "maximum OlsaCEST intensity in tumors at 0.5 h p.i.", "setting": "HCT116 tumor [10]", "result": "~ 1.8%"}, {"measurement": "OlsaCEST signal versus non-incubated cells", "setting": "HCT116 cells [4]; p>0.05", "result": "no significant difference between free olsalazine-incubated cells and non-incubated cells"}]}]}
